Bioassay records: PubChem, several laboratories
APP 5'UTR act – APP 5'UTR luciferase reporter activation; activation, % at 2 µM; SH-SY5Y APP 5'UTR luciferase reporter, luminescence; zero percent = DMSO vehicle wells; 190,000 compounds, 1% hits;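 active = activation above a set limit, based on mean plus 3 SD of controls, cut at about 140% in these data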
STAT1 inh – STAT1 signaling inhibition | NIH 3T3 STAT1-luciferase reporter, IFN-gamma, luminescence | inhibition, % at 5.5 µM | 200,000 compounds, 0.35% hits | AID 920;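 active = inhibition above a set limit, the mean inhibition across all tested compounds plus 3 SD, cut at about 34% in these data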
STAT1 act – activators of IFN-gamma induced STAT1 signaling. activation (% of control), % at 5.5 µM. 200,000 compounds, 2.6% hits. NIH 3T3 STAT1-luciferase reporter, luminescence; 100% = IFN-gamma alone, no compound;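 active = activation above the screen-wide mean activation plus 3 SD, cut at about 130% in these data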
NF-kB neuron act – NF-kB expression increase, human neuronal cells; fold change at 12.5 µM; AID 1239; NF-kB reporter expression; hits give high values; 190,000 compounds, 1.6% hits; in the data active = fold change above about 3.3
STAT3 activator – increases IL-6 driven STAT3 reporter signal. U3A cells, IL-6 STAT3-luciferase reporter, luminescence; 100% = signal with IL-6 EC80 alone. activation (% of control), % at 5.6 µM. 190,000 compounds, 0.91% hits. AID 871;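 active = activation above the screen-wide mean of compound activation plus 3 SD, cut at about 130% in these data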
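Detection: reporter luminescence signal / Assay system: STAT1-lacking human U3A cells, STAT3 luciferase reporter / Incubation: compound pre-incubation 1 h before IL-6, then 6 h stimulation at 37 °C / Control set: IL-6-only high control / Read-out: % activation relative to IL-6 control / Probe or stimulus: Interleukin-6, 33 ng/mL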
STAT3 blocker – STAT3 signaling inhibition; U3A cells, IL-6 STAT3-luciferase reporter, luminescence; host cell line lacks STAT1; 190,000 compounds, 0.89% hits; inhibition, % at 5.5 µM;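 active = inhibition above the mean inhibition across all screened compounds plus 3 SD, cut at about 44% in these data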
Of the large screens only hits and unclear results are named; the others gave an inactive call. Shown are actives, neighbours in structure and some others; about 4.9% of the full set was active somewhere.

Cc1ccnc(NC(=O)Nc2ccc3c(c2)OCO3)c1	APP 5'UTR act 143.8, STAT1 act 146.0, NF-kB neuron act 4.87
CC(C)COc1ccc(C(=O)Nc2ccccc2[N+](=O)[O-])cc1	STAT1 act 133
COc1ccc(-n2cccc2/C=C2/NC(=O)N(c3cccc(Cl)c3)C2=O)cc1	none
Cc1ccc(C(=O)n2c(N)nc3ccccc32)cc1	STAT1 inh 89, STAT3 blocker 103
COc1cc(/C=C(\C#N)c2nc3ccccc3[nH]2)c([N+](=O)[O-])cc1OCc1ccccc1	STAT3 activator 136.6
Cc1cc(-c2nc3ccccc3[nH]2)ccc1N	NF-kB neuron act 5
NC(=O)c1c(NC(=S)Nc2ccc(F)cc2)sc2c1CCCC2	none
N#C/C(=N\Nc1ccc(S(=O)(=O)N2CCCCC2)cc1)C(N)=S	none
O=C(/C=C/Nc1ccc(F)cc1F)c1ccco1	APP 5'UTR act 152, STAT1 inh 77, NF-kB neuron act 4.9, STAT3 blocker 84
O=C(Nc1nnc(-c2cccs2)o1)c1cc(-c2ccccc2)nc2ccccc12	none
O=C(Nc1cc2c(oc1=O)CCCC2=O)c1cccc(Cl)c1	none
COc1ccc(C2=NN(C(=O)CN3CCOCC3)C(c3nc4ccccc4[nH]3)C2)cc1 (stereo not drawn)	STAT1 act 133
O=C(N/N=C/c1cn(-c2ccccc2)nc1-c1ccc2c(c1)OCCO2)c1ccncc1	STAT1 act 148
O=C(Nc1sc2c(c1C(=O)O)CCCCC2)c1ccco1	none
O=C1[C@H]2[C@@H](C(=O)N1c1cccc3ccccc13)C1(C(=O)c3ccccc3C1=O)N1CCC[C@@H]21	NF-kB neuron act 3.4
COc1ccccc1NC(=O)Nc1nc(C(C)(C)C)cs1	none
CCCCN(C)C(=S)Nc1ccc2nc3n(c(=O)c2c1)CCCCC3	none
O=C1/C(=C\c2ccco2)CCC/C1=C\c1ccco1	NF-kB neuron act 5.87
Cc1ccc(NC(=O)c2c(Cl)nc3ccccn23)cc1	STAT1 act 139
CC1=CC(=O)C=C(C)C1=NOc1ccccc1[N+](=O)[O-]	NF-kB neuron act 3.7
COc1ccc(Cn2c(SCC#N)nc3ccc(N4CCOCC4)cc3c2=O)cc1	STAT1 act 136
O=C(CCSc1ccccc1)N1CCCC1	STAT1 act 134
Cc1nc(NC(=S)Nc2ccccc2)sc1C	APP 5'UTR act 140.4, NF-kB neuron act 4.75
O=C(Nc1ccc(Cl)cn1)c1ccccc1F	APP 5'UTR act 183, STAT1 act 133
Cc1nnc(NC(=O)c2cccc(S(=O)(=O)N3CCc4ccccc43)c2)s1	none
Cc1cc(NC(=O)CCSc2ccccc2)no1	none
O=C(Nc1ccc(N2CCCC2)cc1)C(c1ccccc1)c1ccccc1	none
O=C(Sc1cccc2cccnc12)c1ccc(F)cc1	STAT1 act 173
O=C(Cc1nnc(NC(=O)Nc2ccccc2)s1)NCc1ccccc1	none
COc1ccc(-c2nc(C#N)c(NCc3ccco3)o2)cc1	NF-kB neuron act 3.6
Cc1occc1C(=O)NNC(=O)c1ccccc1C(=O)O	APP 5'UTR act 181.1, STAT1 act 146.1
COc1ccc(-c2cc(-c3ccccc3)c(C#N)c(S(C)(=O)=O)n2)cc1	NF-kB neuron act 6.3
Cc1ccc(-c2nnc(CSc3nc4cc5c(cc4cc3C)OCO5)o2)cc1	NF-kB neuron act 4.03
O=C(N/N=C/C(Br)=C/c1ccccc1)c1cccs1	APP 5'UTR act 147, STAT1 act 148, NF-kB neuron act 7.5
COc1ccc(CNC(=O)CSc2n[nH]c(C)c2[N+](=O)[O-])cc1	none
O=S(=O)(NCc1ccncc1)c1ccccc1	none
Cc1ccc(S(=O)(=O)Nc2cccc3ncccc23)s1	STAT1 act 187.3
COc1cccc(/C=N/Nc2ccc(C(=O)O)cc2)c1O	STAT1 inh 91, STAT3 blocker 100
O=C(NCCCN1CCOCC1)c1ccc(-n2nc(C(F)(F)F)cc2-c2cccs2)cc1	none
CC(C)OC(=O)CSc1nnc2c(n1)[nH]c1ccc(F)cc12	none
COc1ccc(Nc2nc(-c3cccs3)nc3ccccc23)c(OC)c1	none
COCCOC(=O)/C=C1/NC(=O)CS1	none
COc1ccc2c(c1)NC(=O)CC(c1ccccc1)=N2	none
COc1ccc(-c2cn3c4c(sc3n2)CCCC4)cc1	NF-kB neuron act 7.4
Oc1c(N=Nc2ccccn2)ccc2ccccc12	NF-kB neuron act 3.6
